Laboratory results published in ChEMBL document CHEMBL1152651, “In vivo and in vitro anti-leishmanial activities of 4-nitro-N-pyrimidin- and N-pyrazin-2-ylbenzenesulfonamides, and N2-(4-nitrophenyl)-N1-propylglycinamide” (Bioorg Med Chem, 2009).
Activity calls are given as the source filed them. The rule behind the calls is not given here.

Columns and labels:
Leishmania infantum [1] = experiment: Antileishmanial activity against Leishmania infantum MCAN/ES/92/BCN 83 promastigotes at 100 ug/ml after 48 hrs by resazurin method; format: functional; settings: for inhibition of growth at 100 µg/mL: MCAN/ES/92/BCN 83, 48 h, read-out: GI
Outline: (§1)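 L. infantum MCAN/ES/92/BCN 83 promastigotes (Schneider's medium, 20% heat-inactivated FBS, 26 °C), 2.5 × 10^5 per well. Compounds in DMSO were first screened at 1, 10, 100 µg/mL, then 252 to 1.9 µM for active ones. After 48 h at 26 °C, resazurin was added and fluorescence read (ex 535/em 590 nm) for % growth inhibition. Triplicates; IC50 by least-squares linear regression.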

Leishmania infantum [2] = experiment: Antileishmanial activity against Leishmania infantum MCAN/ES/92/BCN 83 promastigotes after 48 hrs by resazurin method; format: functional, organism-based; outline: as §1
J774 = experiment: Cytotoxicity against mouse J774 cells after 24 hrs by resazurin reduction test; format: cell-based
Outline: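 J774 murine macrophages (RPMI 1640, 10% FBS, 37 °C, 5% CO2), 5 × 10^4 cells/well, adhered 24 h. Then exposed to compounds for 24 h. Resazurin added for 3 h; fluorescence read at ex 535/em 590 nm, background subtracted. Each concentration assayed three times.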

Leishmania infantum [3] = experiment: Antileishmanial activity against Leishmania infantum MCAN/ES/92/BCN 83 promastigotes-infected in BALB/c mouse assessed as reduction of parasite burden in spleen at 5 mg/kg, ip once daily for 10 days by limit dilution assay relative to control; set-up: scale not given: the % may be the effect or the level left; settings: route intraperitoneal
Mus musculus [4] = experiment: Toxicity in BALB/c mouse assessed as reduction in body weight at 5 mg/kg, ip once daily; settings: in vivo
Leishmania infantum [5] = experiment: Antileishmanial activity against Leishmania infantum MCAN/ES/92/BCN 83 promastigotes-infected in BALB/c mouse assessed as reduction of parasite burden in liver at 5 mg/kg, ip once daily for 10 days by limit dilution assay relative to control; set-up: scale not given: the % may be the effect or the level left; settings: route intraperitoneal
Mus musculus [6] = experiment: Toxicity in BALB/c mouse assessed as reduction hair loss at 5 mg/kg, ip once daily; settings: in vivo
Nucleic Acid [7] = experiment: Induction of supercoiled Escherichia coli pUC18 DNA cleavage at 6 to 60 uM after 60 mins by agarose gel electrophoresis; format: nucleic-acid assay
Outline: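 Supercoiled pUC18 plasmid in 0.1 M cacodylate buffer pH 6.0 with compound at 6–60 µM final, 1 h at 37 °C. Analysed by 0.8% agarose gel in 0.5× TBE with ethidium bromide, 80 V, about 2 h.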

Calf thymus DNA [8] = experiment: Binding affinity to calf thymus DNA assessed as increase in DNA viscosity at 1 to 30 uM by viscometer; format: nucleic-acid assay; settings: Bos taurus
Outline: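 Ubbelohde viscometer at 25.0 or 37.0 °C. Compounds in DMF/cacodylate buffer (pH 6) 2:10 added to 50 µM CT-DNA in cacodylate buffer; final 1–30 µM. Flow times in triplicate, η = t − t0. Plotted as (η/η0)^1/3 versus the compound/DNA ratio.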

Calf thymus DNA [9] = experiment: Binding affinity to calf thymus DNA assessed as melting temperature (Rvb Tm = 53.8 degC); format: nucleic-acid assay; settings: Bos taurus
Nucleic Acid [10] = experiment: Induction of Cu2+-dependent DNA cleavage in Escherichia coli pUC18 DNA assessed as degradation of super coiled form at 15 to 30 uM after 60 mins by agarose gel electrophoresis in presence of cupric chloride; format: nucleic-acid assay
Outline: (§2)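 pUC18 plasmid in 0.1 M cacodylate pH 6.0 with CuCl2 + compound (1:1) at 15–45 µM final, plus ascorbate (50-fold excess over Cu(II)). 1 h at 37 °C. Supercoiled, circular and linear forms resolved on 0.8% agarose/0.5× TBE gel with ethidium bromide, 80 V, about 2 h.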

Nucleic Acid [11] = experiment: Induction of Cu2+-dependent DNA cleavage in Escherichia coli pUC18 DNA assessed as degradation of super coiled form at 45 uM after 60 mins by agarose gel electrophoresis in presence of cupric chloride; format: nucleic-acid assay; outline: as §2
[12] = Leishmania infantum, MCAN/ES/92/BCN 83, 48 h, read-out: IC50
[13] = Mus musculus, J774, 24 h, read-out: IC50

SMILES | inhibition of growth at 100 µg/mL (Leishmania infantum [1]) | IC50 (Leishmania infantum [2]; [12]) | other results
Cc1cc(NS(=O)(=O)c2ccc(Cl)cc2)no1 | 15.7% | > 256 µM | –
O=[N+]([O-])c1ccccc1S(=O)(=O)Nc1ncccn1 | 40.6% | > 256 µM | –
O=[N+]([O-])c1ccc(S(=O)(=O)Nc2ccc3c(c2)CCC3)cc1 | 91.9% | < 1 µM | IC50 (J774; [13]): 61 µM
COc1ccc(S(=O)(=O)Nc2ncccn2)cc1 | 29.6% | > 256 µM | –
O=S(=O)(Nc1ccc2c(c1)CCC2)c1ccc(Cl)cc1 | 49.9% | > 256 µM | –
Cc1cc(NS(=O)(=O)c2ccccc2)no1 | 17.9% | > 256 µM | –
O=S(=O)(Nc1ncccn1)c1ccc(Cl)cc1 | – | – | IC50 (J774; j774): Not Active; growth inhibition (GI) (Leishmania infantum [1]): inactive; IC50 (Leishmania infantum [2]): Not Active
O=S(=O)(Nc1cnccn1)c1ccc(Cl)cc1 | 25.3% | > 256 µM | –
O=[N+]([O-])c1ccc(S(=O)(=O)Nc2ccncc2)cc1 | 46.3% | > 256 µM | –
O=[N+]([O-])c1cccc(S(=O)(=O)Nc2ncccn2)c1 | – | – | IC50 (J774; j774): Not Active; growth inhibition (GI) (Leishmania infantum [1]): inactive; IC50 (Leishmania infantum [2]): Not Active
O=[N+]([O-])c1ccc(S(=O)(=O)Nc2ccccn2)cc1 | 39.3% | > 256 µM | –
Cc1cc(NS(=O)(=O)c2ccc([N+](=O)[O-])cc2)n[nH]1 | 71.5% | 164 µM | IC50 (J774; [13]): > 256 µM
O=S(=O)(Nc1cnccn1)c1ccccc1 | 37% | > 256 µM | –
Nc1ccc(S(=O)(=O)Nc2ncccn2)cc1 [SULFADIAZINE] | – | – | IC50 (J774; j774): Not Active; growth inhibition (GI) (Leishmania infantum [1]): inactive; IC50 (Leishmania infantum [2]): Not Active
O=[N+]([O-])c1ccc(S(=O)(=O)Nc2ccc3[nH]ncc3c2)cc1 | 88.2% | 14.5 µM | IC50 (J774; [13]): > 256 µM
CS(=O)(=O)Nc1ncccn1 | – | – | IC50 (J774; j774): Not Active; growth inhibition (GI) (Leishmania infantum [1]): inactive; IC50 (Leishmania infantum [2]): Not Active
Cc1cc(C)nc(NS(=O)(=O)c2ccc(Cl)cc2)n1 | 71.5% | 224 µM | IC50 (J774; [13]): > 256 µM

SMILES | inhibition of growth at 100 µg/mL (Leishmania infantum [1]) | IC50 (Leishmania infantum [2]; [12]) | other results
Cc1csc(NS(=O)(=O)c2ccc([N+](=O)[O-])cc2)n1 | 55.6% | > 256 µM | –
O=[N+]([O-])c1ccc(S(=O)(=O)Nc2cnccn2)cc1 | 90.8% | 66.2 µM | IC50 (J774; [13]): > 256 µM; Activity (Leishmania infantum [3]): 99.44%; Activity (Mus musculus [4]): Non-toxic; Activity (Leishmania infantum [5]): 99.28%; Activity (Mus musculus [6]): Non-toxic
Cc1cnc(NS(=O)(=O)c2ccccc2)s1 | 69% | > 256 µM | –
O=S(=O)(Nc1nccs1)c1ccc(Cl)cc1 | 65% | > 256 µM | –
CCCNC(=O)CNc1ccc([N+](=O)[O-])cc1 | 85% | 156 µM | IC50 (J774; [13]): > 256 µM; Activity (Nucleic Acid [7]): inactive; Activity (Leishmania infantum [3]): 99.89%; Activity (Calf thymus DNA [8]): inactive; Activity (Mus musculus [4]): Non-toxic; Activity (Leishmania infantum [5]): 97.95%; Tm (Calf thymus DNA [9]): 54 °C; Activity (Nucleic Acid [10]): inactive; Activity (Mus musculus [6]): Non-toxic; Activity (Nucleic Acid [11]): Active
Cc1cnc(NS(=O)(=O)c2ccc([N+](=O)[O-])cc2)s1 | 36.7% | > 256 µM | –
O=S(=O)(Nc1ncccn1)c1ccc(F)cc1 | – | – | IC50 (J774; j774): Not Active; growth inhibition (GI) (Leishmania infantum [1]): inactive; IC50 (Leishmania infantum [2]): Not Active
O=S(=O)(Nc1ncccn1)c1ccccc1 | 20.3% | > 256 µM | –
O=[N+]([O-])c1ccc(S(=O)(=O)Nc2ncccn2)cc1 | 92.7% | 100 µM | IC50 (J774; [13]): > 256 µM; Activity (Nucleic Acid [7]): inactive; Activity (Leishmania infantum [3]): 99.82%; Activity (Calf thymus DNA [8]): inactive; Activity (Mus musculus [4]): Non-toxic; Activity (Leishmania infantum [5]): 97.58%; Tm (Calf thymus DNA [9]): 54.2 °C; Activity (Nucleic Acid [10]): inactive; Activity (Mus musculus [6]): Non-toxic; Activity (Nucleic Acid [11]): Active
Cc1cnc(NS(=O)(=O)c2ccc(Cl)cc2)s1 | 74.5% | > 256 µM | –
O=S(=O)(Nc1ncccn1)c1ccc(Br)cc1 | – | – | IC50 (J774; j774): Not Active; growth inhibition (GI) (Leishmania infantum [1]): inactive; IC50 (Leishmania infantum [2]): Not Active
Cc1cc(C)nc(NS(=O)(=O)c2ccc([N+](=O)[O-])cc2)n1 | 33.3% | > 256 µM | –
O=[N+]([O-])c1ccc(S(=O)(=O)Nc2nccs2)cc1 [PARA-NITROSULFATHIAZOLE] | 58.6% | > 256 µM | –
O=[N+]([O-])c1ccc(S(=O)(=O)Nc2cccnc2)cc1 | 35.7% | > 256 µM | –
Cc1cc(NS(=O)(=O)c2ccc([N+](=O)[O-])cc2)no1 | 85.6% | 126 µM | IC50 (J774; [13]): > 256 µM
O=S(=O)(Nc1ccc2c(c1)CCC2)c1ccccc1 | 45.3% | > 256 µM | –
